From ChEMBL document CHEMBL4706611, “Selective targeting of the αC and DFG-out pocket in p38 MAPK” (Eur J Med Chem, 2020)

Assay: Metabolic stability in human liver microsomes assessed as compound remaining preincubated for 5 mins in presence of NADPH regeneration system followed by HLM addition measured after 240 mins by LC-MS analysis
Assay type: ADME, Microsome
Conditions: read-out: Stabilty
In short: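 Compounds were incubated with human liver microsomes and sampled at 0, 10, 20, 30, 60, 120, 180 and 240 min. Degradation and metabolite formation were followed by LC-MS, ESI(+). Run in triplicate; mean with standard deviation reported.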

Structure (SMILES)	remaining at 4 h
NC(=O)[C@H](CCC1CCCCC1)NC(=O)c1ccc(CNC(=O)c2cnn(-c3ccccc3)c2N)cc1	66.9%
Nc1c(C(=O)NCc2ccc(C(=O)N[C@@H](CCC3CCCCC3)C(=O)NCc3ccncc3)cc2)cnn1-c1ccccc1	99.5%
CCNC(=O)[C@H](CCC1CCCCC1)NC(=O)c1ccc(CNC(=O)c2cnn(-c3ccccc3)c2N)cc1	64%
Nc1c(C(=O)NCc2ccc(C(=O)N[C@@H](CCC3CCCCC3)C(=O)Nc3ccc(F)cc3)cc2)cnn1-c1ccccc1	83.5%
